From ChEMBL document CHEMBL2311388, “Carbamoyl pyridone HIV-1 integrase inhibitors. 2. Bi- and tricyclic derivatives result in superior antiviral and pharmacokinetic profiles” (J Med Chem, 2013)
pIC50: −log10 of the molar value.

How the values were obtained:
[1] = system: Human immunodeficiency virus 1; assay: Selectivity ratio of IC50 for wild type HIV1 3B infected in human MT4 cells in presence of human serum albumin to IC50 for wild type HIV1 3B infected in human MT4 cells; assay type: functional
[2] = system: Human immunodeficiency virus 1; assay: Antiviral activity against wild type HIV1 3B infected in human MT4 cells assessed as cell viability by MTT assay; assay type: functional, organism-based; conditions: Human immunodeficiency virus 1, 3B
Summary of the method: (§1)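 HIV-1 replication in MT-4 cells read by MTT. Values are mean ± s.d. of three independent experiments. The protein-adjusted value is derived from the MT-4/MTT IC50 and the shift seen with human serum albumin. Detailed conditions are those of the earlier paper in the series.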

[3] = Cytotoxicity against human MT4 cells assessed as growth inhibition after 4 days by MTT assay; assay type: cell-based
Summary of the method: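 MT-4 cells; values given as mean ± s.d. of three independent experiments.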

[4] = system: Human immunodeficiency virus 1; assay: Antiviral activity against wild type HIV1 3B infected in human MT4 cells assessed as cell viability by MTT assay in presence of human serum albumin; assay type: functional, organism-based; conditions: Human immunodeficiency virus 1, 3B; summary of the method: as §1
[5] = system: Human immunodeficiency virus 1; assay: Selectivity ratio of IC50 for RAL-resistant HIV1 harboring integrase Y143R mutant to IC50 for wild type HIV1 3B; assay type: functional
[6] = Half life in rat at 1 mg/kg, iv and 5 mg/kg, po; assay type: ADME, organism-based; conditions: in vivo
[7] = Total clearance in rat at 1 mg/kg, iv and 5 mg/kg, po; assay type: ADME, organism-based; conditions: in vivo
[8] = Oral bioavailability in rat at 5 mg/kg; assay type: ADME, organism-based; conditions: in vivo
[9] = Ratio of plasma concentration in rat after 24 hrs to IC50 for wild type HIV1 3B infected in human MT4 cells in presence of human serum albumin; assay type: ADME, cell-based; conditions: mt4, 24 h
[10] = (§2) Volume of distribution at steady state in rat at 1 mg/kg, iv and 5 mg/kg, po; assay type: ADME, organism-based; conditions: in vivo, read-out: Vdss
[11] = system: Human immunodeficiency virus 1; assay: Selectivity ratio of IC50 for RAL-resistant HIV1 harboring integrase N155H mutant to IC50 for wild type HIV1 3B; assay type: functional
[12] = system: Human immunodeficiency virus 1; assay: Selectivity ratio of IC50 for RAL-resistant HIV1 harboring integrase Q148K mutant to IC50 for wild type HIV1 3B; assay type: functional
Rattus norvegicus = assay: as §2; assay type: ADME, organism-based; conditions: in vivo

CN(C)C(=O)CN1CCn2cc(C(=O)NCc3ccc(F)cc3)c(=O)c(O)c2C1=O
Ratio IC50 [1]: 2.4 | pIC50 [2]: 7.59 | CC50 at 96 h [3]: > 200 µM | pIC50 [4]: 7.21

COCCN1CCn2cc(C(=O)NCc3ccc(F)cc3)c(=O)c(O)c2C1=O
Ratio IC50 [5]: 1.5 | half-life [6]: 204 min | Ratio IC50 [1]: 3.1 | clearance [7]: 0.51 mL/min/kg | pIC50 [2]: 8.23 | bioavailability [8]: 41% | CC50 at 96 h [3]: 52 µM | pIC50 [4]: 7.74 | Ratio [9]: 27 | Vd [10]: 0.12 L/kg | Ratio IC50 [11]: 1.5 | Ratio IC50 [12]: 18

CC(=O)N1CCCN2C(=O)c3c(O)c(=O)c(C(=O)NCc4ccc(F)cc4)cn3CC12 (racemic)
Ratio IC50 [1]: 2 | pIC50 [2]: 7.54 | CC50 at 96 h [3]: > 200 µM | pIC50 [4]: 7.24

CC(C)OCCN1CCn2cc(C(=O)NCc3ccc(F)cc3)c(=O)c(O)c2C1=O
Ratio IC50 [1]: 3.1 | pIC50 [2]: 8.38 | CC50 at 96 h [3]: 30 µM | pIC50 [4]: 7.89 | Ratio IC50 [12]: 9.9

CN1CCCCN2C(=O)c3c(O)c(=O)c(C(=O)NCc4ccc(F)cc4)cn3CC12 (racemic)
Ratio IC50 [1]: 4.9 | pIC50 [2]: 8.19 | CC50 at 96 h [3]: > 200 µM | pIC50 [4]: 7.50 | Ratio IC50 [12]: 4.2

CC(C)N1CCN2C(=O)c3c(O)c(=O)c(C(=O)NCc4ccc(F)cc4)cn3CC21 (racemic)
Ratio IC50 [1]: 3.4 | pIC50 [2]: 8.64 | CC50 at 96 h [3]: 8 µM | pIC50 [4]: 8.11 | Ratio IC50 [12]: 39

O=C(NCc1ccc(F)cc1)c1cn2c(c(O)c1=O)C(=O)N1CCCOC1C2 (racemic)
Ratio IC50 [5]: 1.6 | half-life [6]: 1020 min | Ratio IC50 [1]: 7.9 | clearance [7]: 0.1 mL/min/kg | pIC50 [2]: 8.47 | CC50 at 96 h [3]: 18 µM | pIC50 [4]: 7.57 | Ratio [9]: 685 | Vd [10]: 0.13 L/kg | Ratio IC50 [11]: 1.6 | Ratio IC50 [12]: 2.8

O=C(NCc1ccc(F)cc1)c1cn2c(c(O)c1=O)C(=O)N1CCCCOC1C2 (racemic)
Ratio IC50 [1]: 7.6 | pIC50 [2]: 8.54 | CC50 at 96 h [3]: 26 µM | pIC50 [4]: 7.66 | Ratio IC50 [12]: 2.2

CC(C)OCCn1ccn2cc(C(=O)NCc3ccc(F)cc3)c(=O)c(O)c2c1=O
Ratio IC50 [1]: 4.4 | pIC50 [2]: 8.37 | CC50 at 96 h [3]: 49 µM | pIC50 [4]: 7.72 | Ratio IC50 [12]: 39

CC(C)CN1CCCCN2C(=O)c3c(O)c(=O)c(C(=O)NCc4ccc(F)cc4)cn3CC12 (racemic)
Ratio IC50 [1]: 17 | pIC50 [2]: 8.27 | CC50 at 96 h [3]: 13 µM | pIC50 [4]: 7.04 | Ratio IC50 [12]: 3.2

O=C(NCc1ccc(F)cc1)c1cn2c(c(O)c1=O)C(=O)N1CCCN(Cc3nccs3)C1C2 (racemic)
Ratio IC50 [1]: 3.9 | pIC50 [2]: 8.48 | CC50 at 96 h [3]: 2.8 µM | pIC50 [4]: 7.89 | Ratio IC50 [12]: 4.2

COCCn1ccn2cc(C(=O)NCc3ccc(F)cc3)c(=O)c(O)c2c1=O
Ratio IC50 [5]: 1.6 | half-life [6]: 660 min | Ratio IC50 [1]: 17 | clearance [7]: 0.02 mL/min/kg | pIC50 [2]: 8.80 | bioavailability [8]: 40% | CC50 at 96 h [3]: > 200 µM | pIC50 [4]: 7.57 | Ratio [9]: 2600 | Vdss (Rattus norvegicus): 15 mL/kg | Ratio IC50 [11]: 3.7 | Ratio IC50 [12]: 35

O=C(NCc1ccc(F)cc1)c1cn2ccn(C3CCCCC3)c(=O)c2c(O)c1=O
Ratio IC50 [1]: 13 | pIC50 [2]: 7.92 | CC50 at 96 h [3]: > 200 µM | pIC50 [4]: 6.81 | Ratio IC50 [12]: >250

O=C(NCc1ccc(F)cc1)c1cn2c(c(O)c1=O)C(=O)N(CCN1CCOCC1)CC2
Ratio IC50 [1]: 1.6 | pIC50 [2]: 7.68 | CC50 at 96 h [3]: 160 µM | pIC50 [4]: 7.47

COCCN1C(=O)c2c(O)c(=O)c(C(=O)NCc3ccc(F)cc3)cn2CC1O (configuration not stated)
Ratio IC50 [5]: 1.5 | half-life [6]: 456 min | Ratio IC50 [1]: 3.7 | clearance [7]: 0.24 mL/min/kg | pIC50 [2]: 8.42 | bioavailability [8]: 14% | CC50 at 96 h [3]: 83 µM | pIC50 [4]: 7.85 | Ratio [9]: 117 | Vd [10]: 0.14 L/kg | Ratio IC50 [11]: 1.5 | Ratio IC50 [12]: 2.1

COCCN1CCCN2C(=O)c3c(O)c(=O)c(C(=O)NCc4ccc(F)cc4)cn3CC12 (racemic)
Ratio IC50 [1]: 3.9 | pIC50 [2]: 8.28 | CC50 at 96 h [3]: 9.8 µM | pIC50 [4]: 7.69 | Ratio IC50 [12]: 5.7

COC(=O)c1[nH]cc(C(=O)NCc2ccc(F)cc2)c(=O)c1O
Ratio IC50 [5]: 1.5 | half-life [6]: 282 min | Ratio IC50 [1]: 12 | Ratio [9]: 3.4 | Vd [10]: 0.2 L/kg | Ratio IC50 [11]: 21 | Ratio IC50 [12]: 200

CS(=O)(=O)N1CCCN2C(=O)c3c(O)c(=O)c(C(=O)NCc4ccc(F)cc4)cn3CC21 (racemic)
Ratio IC50 [1]: 2.8 | pIC50 [2]: 7.37 | CC50 at 96 h [3]: > 220 µM | pIC50 [4]: 6.92

O=C(NCc1ccc(F)cc1)c1cn2c(c(O)c1=O)C(=O)N(C1CCCCC1)CC2
Ratio IC50 [1]: 4.4 | pIC50 [2]: 8.19 | CC50 at 96 h [3]: > 240 µM | pIC50 [4]: 7.54 | Ratio IC50 [12]: >250

CN1CCCN2C(=O)c3c(O)c(=O)c(C(=O)NCc4ccc(F)cc4)cn3CC12 (racemic)
Ratio IC50 [1]: 4.3 | pIC50 [2]: 8.42 | CC50 at 96 h [3]: 20 µM | pIC50 [4]: 7.79 | Ratio IC50 [12]: 4.7

CC(C)N1CCCN2C(=O)c3c(O)c(=O)c(C(=O)NCc4ccc(F)cc4)cn3CC21 (racemic)
Ratio IC50 [1]: 4.3 | pIC50 [2]: 8.12 | CC50 at 96 h [3]: 7.2 µM | pIC50 [4]: 7.49 | Ratio IC50 [12]: 9.1

O=C(NCc1ccc(F)cc1)c1cn2c(c(O)c1=O)C(=O)N1CCOC1C2 (racemic)
Ratio IC50 [1]: 52 | pIC50 [2]: 8.57 | CC50 at 96 h [3]: 72 µM | pIC50 [4]: 6.85 | Ratio IC50 [12]: 19

O=C(NCc1ccc(F)cc1)c1cn2ccn(CCN3CCOCC3)c(=O)c2c(O)c1=O
Ratio IC50 [1]: 3 | pIC50 [2]: 8.18 | CC50 at 96 h [3]: 36 µM | pIC50 [4]: 7.70 | Ratio IC50 [12]: >250

COc1cc2c(cc1Cc1cccc(Cl)c1F)c(=O)c(C(=O)O)cn2[C@H](CO)C(C)C [ELVITEGRAVIR]
Ratio IC50 [5]: 1.8 | Ratio IC50 [11]: 25 | Ratio IC50 [12]: >1700

O=C(NCc1ccc(F)cc1)c1cn2ccn(CCOc3ccccc3)c(=O)c2c(O)c1=O
Ratio IC50 [1]: 11 | pIC50 [2]: 8.36 | CC50 at 96 h [3]: 2.4 µM | pIC50 [4]: 7.32 | Ratio IC50 [12]: >250

CN(C)C(=O)Cn1ccn2cc(C(=O)NCc3ccc(F)cc3)c(=O)c(O)c2c1=O
Ratio IC50 [1]: 4.1 | pIC50 [2]: 7.46 | CC50 at 96 h [3]: > 200 µM | pIC50 [4]: 6.84

O=C(NCc1ccc(F)cc1)c1cn2c(c(O)c1=O)C(=O)N(CCOc1ccccc1)CC2
Ratio IC50 [1]: 9.5 | pIC50 [2]: 8.17 | CC50 at 96 h [3]: 10 µM | pIC50 [4]: 7.19 | Ratio IC50 [12]: 17
